In ChEMBL document CHEMBL1777739, “Design, synthesis, and biological activity of novel Magmas inhibitors” (Bioorg Med Chem Lett, 2011):
Activity calls are given as the source filed them. The rule behind the calls is not given here.

Tests used:
[1] = Solubility of the compound at 1 mM; assay type: physicochemical; details: 1000 µM
Saccharomyces cerevisiae [2] = test: Inhibition of TIM16-mediated Saccharomyces cerevisiae J47D proliferation in log phase at 10 uM measured for every 30 mins
Procedure, shortened: (§1)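 Log-phase S. cerevisiae J47D plated at 1.5 × 10⁴ cells/well in YEPD. Compounds in DMSO added across 0–1 mM, triplicate wells, 1% final DMSO. Cultured at 30 °C with OD600 read every 30 min. n = 3; each experiment done at least twice independently.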

Saccharomyces cerevisiae [3] = test: Inhibition of TIM16-mediated Saccharomyces cerevisiae J47D proliferation in log phase at 100 uM measured for every 30 mins; procedure, shortened: as §1
Saccharomyces cerevisiae [4] = test: Inhibition of TIM16-mediated Saccharomyces cerevisiae J47D proliferation in log phase at 1 uM measured for every 30 mins; procedure, shortened: as §1
Saccharomyces cerevisiae [5] = test: Inhibition of TIM16-mediated Saccharomyces cerevisiae J47D proliferation in log phase at 1 mM measured for every 30 mins; procedure, shortened: as §1
[6] = Binding affinity to Saccharomyces cerevisiae Magmas by fluorometric titration
Procedure, shortened: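 Intrinsic Trp/Tyr fluorescence of yeast Magmas (3 µM, unit as printed) in 50 mM Bis–Tris pH 7.1, 25 °C. Excitation 295 nm, emission read at 365 nm. Ligand titrated from 0 to […] using freshly made stock. Dilution kept ≤10% and corrected for. Kd obtained by fitting intensity versus total ligand concentration to a single-site binding equation.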

Saccharomyces cerevisiae [7] = test: Inhibition of Saccharomyces cerevisiae TIM16 N84T mutant-mediated proliferation up to 60 mins
Procedure, shortened: (§2)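 Yeast whose wild-type TIM16 plasmid was lost on FOA selection, carrying plasmid-borne Tim16 N84T or A104S mutants, cultured in YEPD at 30 °C. Compound added at graded concentrations in DMSO (1% final), triplicate wells. OD600 read every 30 min; compared with the wild-type plasmid strain.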

[8] = system: T1, Saccharomyces cerevisiae [A104S]; test: Inhibition of Saccharomyces cerevisiae TIM16 A104S mutant-mediated proliferation up to 60 mins; procedure, shortened: as §2
T1 sequence (whole entry): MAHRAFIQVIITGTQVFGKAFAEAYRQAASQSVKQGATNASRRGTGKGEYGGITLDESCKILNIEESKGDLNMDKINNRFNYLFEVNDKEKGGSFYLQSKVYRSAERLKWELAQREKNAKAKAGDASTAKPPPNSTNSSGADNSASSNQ

Row | solubility [1] | inhibition (Saccharomyces cerevisiae [2]) | inhibition (Saccharomyces cerevisiae [3]) | inhibition (Saccharomyces cerevisiae [4]) | inhibition (Saccharomyces cerevisiae [5]) | Kd [6] [µM] | inhibition (Saccharomyces cerevisiae [7]) | inhibition [8] | SMILES
1 | Insoluble | inactive | Active | inactive |  |  |  |  | CCCCCCCCC1C=Cc2cc([N+](=O)[O-])ccc2O1 (stereo not drawn)
2 |  | inactive | inactive | inactive | inactive |  |  |  | O=[N+]([O-])c1ccc2c(c1)C=CC(c1ccccc1)O2 (stereo not drawn)
3 |  | Active | Active | inactive | Active | 33.5 | inactive | Active | CCC1=C(C)/C(=C/c2ccc(C(=O)NC(=N)N)cc2)CCC1(C)C
4 | Insoluble | inactive | Active | inactive |  |  |  |  | Clc1ccc2c(c1)C=CC(c1ccccc1)O2 (stereo not drawn)
5 |  | Active | Active | inactive | Active |  |  |  | Brc1ccc2c(c1)C=CC(c1ccccc1)O2 (stereo not drawn)
